Each structure is given as a SMILES string. Some results are limits rather than exact numbers.

The text below walks through data of ChEMBL document CHEMBL1135596, “Synthesis and evaluation of indenopyrazoles as cyclin-dependent kinase inhibitors. 2. Probing the indeno ring substituent pattern” (J Med Chem, 2002).

The target in experiment [1] is T1, Cyclin-dependent kinase 2/cyclin E (Homo sapiens, UniProt P24941). The experiment in a line: Compound was evaluated for inhibition of Cyclin-dependent kinase 2-cyclin E. The experiment is classed as protein-complex assay. The method, boiled down: (§1)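 CDK2/his-cyclin E in 50 mM Tris-HCl pH 7.6, 10 mM MgCl2, 10% DMSO, 1 mM DTT, 50 µM ATP, 0.05 µCi [γ-32P]ATP, 6 µM GST-Rb. Incubated at room temperature, stopped with cold PBS containing 100 mM EDTA, 10 mM ATP, BSA and NP40. 32P incorporation into Rb measured; IC50 by fit of v/vo to [I] with slope factor.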

Experiment [2] concerns the target T2, Cyclin-dependent kinase 4/cyclin D1 (Homo sapiens, UniProt P11802). The experiment can be described thus: Compound was evaluated for 50% inhibition of Cyclin-dependent kinase 4-cyclin D1. Format: protein-complex assay. The essentials: (§2)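 CDK4/cyclin D1 from extracts of co-expressing cells; 50 mM Tris-HCl pH 7.6, 10 mM MgCl2, 10% DMSO, 1 mM DTT, 50 µM ATP with [γ-32P]ATP, 6 µg GST-Rb (Rb aa 378-928). Started with 4 units enzyme, 15 min at room temperature, stopped with EDTA/ATP buffer. Labeled GST-Rb captured on GSH-Sepharose and counted by scintillation. IC50 from fit of v/vo versus [I] with slope term.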

Experiment [3] has as its system HCT-116. The experiment in a line: Toxicity tested against transformed human colon cancer cell line (HCT116). Format: functional, cell-based. The method, boiled down: (§3)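 Sulforhodamine B growth assay. HCT116 colon carcinoma or AG1523 normal fibroblasts were seeded in McCoy's 5A with 5% FBS, at a density allowing 3-5 doublings. Incubation was 5 days (HCT116) or 6 days (AG1523) at 37 °C, 5% CO2. Cells were fixed with cold TCA, stained with 0.4% SRB, and dye was dissolved in 10 mM Tris base; OD read at 570 nm.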

For experiment [4], the system named is AG1523. The experiment can be described thus: Toxicity tested against normal human fibroblast cell line (AG1523). The experiment is classed as functional, cell-based. The essentials:
as §3

The subject of experiment [5] is HCT-116. The experiment in a line: Effect of serum protein binding on inhibition of transformed cell line(PB HCT116) proliferation. The experiment is classed as functional, cell-based. The note with it: Homo sapiens. The essentials: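 HCT116 cells were grown as in the SRB assay, with 45 mg/mL human serum albumin plus 1 mg/mL α1-acid glycoprotein added together with graded compound. Growth was read out by MTT: 1 mg/mL solution added, 4 h at 37 °C. Formazan was solubilized in 0.04 N HCl/isopropanol and absorbance read at 570 nm against a 630 nm reference.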

The target in experiment [6] is T2, Cyclin-dependent kinase 4/cyclin D1. The experiment can be described thus: Inhibition of Cyclin-dependent kinase 4-cyclin D1. Format: protein-complex assay. The essentials:
as §2

Experiment [7] concerns the target T1, Cyclin-dependent kinase 2/cyclin E. The experiment in a line: Inhibition of Cyclin-dependent kinase 2-cyclin E. Format: protein-complex assay. The method, boiled down: as §1

T2 sequence (P11802 whole entry, the tested form may be a part): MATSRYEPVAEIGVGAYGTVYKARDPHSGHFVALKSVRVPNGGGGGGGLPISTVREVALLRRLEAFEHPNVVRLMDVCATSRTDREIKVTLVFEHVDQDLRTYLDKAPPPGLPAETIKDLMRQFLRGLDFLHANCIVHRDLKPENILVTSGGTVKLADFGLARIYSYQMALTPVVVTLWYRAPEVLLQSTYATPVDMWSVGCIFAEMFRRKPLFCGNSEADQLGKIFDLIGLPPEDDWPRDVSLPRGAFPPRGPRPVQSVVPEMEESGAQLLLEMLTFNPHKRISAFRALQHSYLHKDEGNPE
T2 sequence (P24385 whole entry, further chain, the tested form may be a part): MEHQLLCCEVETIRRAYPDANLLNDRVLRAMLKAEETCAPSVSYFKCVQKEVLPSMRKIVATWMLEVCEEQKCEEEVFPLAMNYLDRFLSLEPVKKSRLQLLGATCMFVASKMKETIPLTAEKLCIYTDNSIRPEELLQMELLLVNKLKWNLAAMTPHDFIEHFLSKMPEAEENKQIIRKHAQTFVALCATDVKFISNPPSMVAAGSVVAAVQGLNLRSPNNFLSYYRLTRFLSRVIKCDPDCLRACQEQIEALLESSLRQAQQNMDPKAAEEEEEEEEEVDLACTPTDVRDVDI

For the compound `COc1ccc(-c2[nH]nc3c2C(=O)c2c(NC(=O)NN4CCCC4)cccc2-3)cc1`, the IC50 in experiment [1] came out at 0.015 µM; in experiment [2], 0.012 µM.
In the case of `COc1ccc(-c2[nH]nc3c2C(=O)c2c(NC(=O)NN4CCCCC4)cccc2-3)cc1`, the results for the half-inhibitory concentration (IC50) in experiment [1] and in experiment [2] were 0.022 µM and 0.012 µM, respectively.
Taken in the same sequence, the figures for `COc1ccc(-c2[nH]nc3c2C(=O)c2c(NC(=O)CN4CCC(CO)CC4)cccc2-3)cc1` were 0.011 µM and 0.082 µM.
`COc1ccc(-c2[nH]nc3c2C(=O)c2c(N)cccc2-3)cc1`: the IC50 in experiment [1] is 8.4 µM; in experiment [2] it was 23 µM.
For `COc1ccc(-c2[nH]nc3c2C(=O)c2c(NC(=O)NCc4ccncc4)cccc2-3)cc1`, the IC50 in experiment [1] is 0.029 µM; in experiment [3], 0.378 µM; in experiment [4], more than 24 µM; in experiment [2], 1.15 µM; in experiment [5], more than 58 µM.
With `COc1ccc(-c2[nH]nc3c2C(=O)c2c(NC(=O)CN4CCN(C(=N)N)CC4)cccc2-3)cc1`, the values for the IC50 in experiment [1], in experiment [3] and in experiment [2] were 0.007 µM, more than 0.9 µM and 0.026 µM, respectively.
As to `COc1ccc(-c2[nH]nc3c2C(=O)c2c(NC(=O)CN4CCN(C(N)=O)CC4)cccc2-3)cc1`, the half-inhibitory concentration (IC50) is 0.008 µM in experiment [1]; 0.047 µM in experiment [3]; more than 0.4 µM in experiment [4]; 0.064 µM in experiment [2]; more than 5.2 µM in experiment [5].
Regarding `COc1ccc(-c2c3c(nn2-c2ccccc2)-c2ccccc2C3=O)cc1`, the concentration for half-maximal inhibition (IC50) is more than 280 µM in experiment [1] and more than 200 µM in experiment [2].
In the same order, the values of `CCCCNC(=O)Nc1cccc2c1C(=O)c1c(-c3ccc(OC)cc3)n[nH]c1-2` are 0.084 µM and 0.78 µM.
In the case of `COc1ccc(-c2[nH]nc3c2C(=O)c2c(NC(=O)CN4CCC(CN)CC4)cccc2-3)cc1`, the IC50 in experiment [1] was 0.012 µM; in experiment [3], 0.07 µM; in experiment [4], 0.6 µM; in experiment [2], 0.02 µM.
As to `COc1ccc(-c2[nH]nc3c2C(=O)c2c(NC(=O)N(C)Cc4ccccc4)cccc2-3)cc1`, the IC50 in experiment [1] and in experiment [2] was more than 2.3 µM each time.
On to `COc1ccc(-c2[nH]nc3c2C(=O)c2c(NC(=O)CN4CCCCC4)cccc2-3)cc1`, for which the IC50 was 0.185 µM in experiment [1] and more than 1 µM in experiment [2].
On to `CCN(CC)C(=O)Nc1cccc2c1C(=O)c1c(-c3ccc(OC)cc3)n[nH]c1-2`, for which the IC50 in experiment [1] and in experiment [2] was more than 1.3 µM each time.
`COc1ccc(-c2[nH]nc3c2C(=O)c2c(NC(=O)CN4CCSCC4)cccc2-3)cc1`: the IC50 was 0.054 µM in experiment [1] and more than 0.5 µM in experiment [2].
`COc1ccc(-c2[nH]nc3c2C(=O)c2cc(O)ccc2-3)cc1` came in with an IC50 in experiment [2] of 21.5 µM.
Consider `COc1ccc(-c2[nH]nc3c2C(=O)c2cc(N)ccc2-3)cc1`, for which the IC50 in experiment [1] was 210 µM; in experiment [2], 108 µM.
Taken in the same sequence, the figures for `COc1ccc(-c2[nH]nc3c2C(=O)c2c(NC(=O)CN(C)C)cccc2-3)cc1` were 0.044 µM and 0.9 µM.
In the same order, the values of `COc1ccc(-c2[nH]nc3c2C(=O)c2c(NC(=O)CN4CCNCC4)cccc2-3)cc1` are 0.033 µM and 0.113 µM.
In the same order, the values of `CCNCC(=O)Nc1cccc2c1C(=O)c1c-2n[nH]c1-c1ccc(OC)cc1` are 0.13 µM and 0.917 µM.
For the compound `COc1ccc(-c2[nH]nc3c2C(=O)c2c(NC(=O)NN4CCN(C)CC4)cccc2-3)cc1`, the IC50 in experiment [1] came to 0.012 µM; in experiment [3], 0.015 µM; in experiment [4], 0.085 µM; in experiment [2], 0.009 µM.
Regarding `COc1ccc(-c2[nH]nc3c2C(=O)c2c(NC(N)=O)cccc2-3)cc1`, the IC50 in experiment [1] turned out to be 0.007 µM; in experiment [3], 0.057 µM; in experiment [4] it was 0.413 µM; in experiment [2], 0.066 µM; in experiment [5], 3.2 µM.
`COc1ccc(-c2[nH]nc3c2C(=O)c2c(NC(=O)CN4CCC(C(N)=O)CC4)cccc2-3)cc1`: the IC50 in experiment [1] was 0.008 µM; in experiment [4], 0.4 µM; in experiment [2], 0.076 µM.
In the case of `COc1ccc(-c2[nH]nc3c2C(=O)c2cc(Cl)c(Cl)cc2-3)cc1`, the IC50 in experiment [2] turned out to be 55.5 µM.
In experiment [2], `COc1ccc(-c2[nH]nc3c2C(=O)c2cccnc2-3)cc1` showed an IC50 of more than 361 µM.
Turning to `COc1ccc(-c2c3c(nn2C)-c2ccccc2C3=O)cc1`, the IC50 in experiment [1] and in experiment [2] was more than 340 µM throughout.
On to `COc1ccc(-c2[nH]nc3c2C(=O)c2c(O)cccc2-3)cc1`, for which the IC50 in experiment [1] was determined as 5.2 µM; in experiment [2], 20 µM.
In the same order, the values of `COc1ccc(-c2[nH]nc3c2C(=O)c2c(NC(=O)CN4CCN(C)CC4)cccc2-3)cc1` are 0.012 µM and 0.125 µM.
For the compound `COc1ccc(-c2[nH]nc3c2C(=O)c2c(NC(=O)NN4CCOCC4)cccc2-3)cc1`, the IC50 in experiment [1] is 0.018 µM; in experiment [3], 0.02 µM; in experiment [4], 0.95 µM; in experiment [2], 0.012 µM; in experiment [5] it was 0.622 µM.
`COc1ccc(-c2[nH]nc3c2C(=O)c2ccncc2-3)cc1`: the IC50 in experiment [1] is 4.7 µM; in experiment [2], 34.5 µM.
Turning to `COc1ccc(-c2[nH]nc3c2C(=O)c2c(NC(=O)NN(C)C)cccc2-3)cc1`, the IC50 in experiment [3] was determined as 0.028 µM; in experiment [4], 0.385 µM; in experiment [6], 0.021 µM; in experiment [7] it was 0.005 µM; in experiment [5], 1.24 µM.
With `COc1ccc(-c2[nH]nc3c2C(=O)c2c(NC(=O)NCc4ccccc4)cccc2-3)cc1`, the 50% inhibitory concentration (IC50) in experiment [1] came out at 0.095 µM; in experiment [2], 0.307 µM.
Taken in the same sequence, the figures for `COc1ccc(CNC(=O)Nc2cccc3c2C(=O)c2c(-c4ccc(OC)cc4)n[nH]c2-3)cc1` were 0.18 µM and more than 1.1 µM.
Taken in the same sequence, the figures for `COc1ccc(-c2[nH]nc3c2C(=O)c2c(NC(=O)CN)cccc2-3)cc1` were more than 0.72 µM and more than 1.4 µM.
Take `COc1ccc(-c2[nH]nc3c2C(=O)c2c(NC(=O)CN4CCOCC4)cccc2-3)cc1`: the IC50 in experiment [1] was found to be 0.021 µM; in experiment [2] it was 0.195 µM.
In the same order, the values of `COc1ccc(-c2[nH]nc3c2C(=O)c2c(NC(=O)Nc4ccccc4)cccc2-3)cc1` are 0.032 µM and 0.877 µM.

What is called IC50 is the concentration at which inhibition is half-maximal. A low value points to greater potency.
